Compound activity deposited in PubChem by several laboratories.
HCV core dimer – blocks dimerization of HCV core protein; TR-FRET GST/Flag-core106 dimerization, 1536-well; inhibition, % at 5 µM; 300,000 tested, 0.33% active; AID 1899;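 active = inhibition above the mean of all tested compounds plus 3 SD, set per screening campaign, cut at about 45% in these data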
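Material: GST/Flag-tagged HCV core106 proteins. Incubation: 4 h, 22.5 °C incubation. Read-out basis: inhibition (%) from 671 over 617 nm ratio. Measured by: TR-FRET, excitation 340 nm, emission 617 and 671 nm.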
MLLE-PAM2 inh – inhibitors of microRNA-mediated deadenylation, human PABP1 MLLE binding | GST-MLLE / FITC-PAM2 fluorescence polarization | inhibition, % at 20 µM | AID 588489 | P11940 | 360,000 tested, 0.36% active; in the data active = inhibition above about 35%, passing the limit was not always enough;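 note: plate controls were DMSO wells with GST-MLLE for no effect and wells lacking GST-MLLE protein for full effect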
eIF4H FP inh – inhibitors of RNA binding by human eIF4H; eIF4H fluorescence polarization binding assay; inhibition, % at 35 µM; 290,000 tested, 0.94% active; AID 2012;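 note: calls also rest on retests at 20 µM and on dose response follow-up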
PABP FP inh – blocks human PABP binding to poly(A) RNA; P11940; fluorescence polarization; inhibition, % at 35 µM; 290,000 tested, 1% active;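 note: calls also rest on retests at 20 µM and on dose response follow-up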
DNA FID counter-1 – counter-screen for HCV NS3 helicase inhibitors: DNA intercalator displacement | AID 1845 | DNA fluorescent intercalator displacement, fluorescence | inhibition, % at 7.9 µM | 290,000 tested, 0.17% active; in the data active = inhibition above about 37%;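 note: 0% = vehicle and 100% = reference compound; higher means more ethidium bromide displaced from hairpin DNA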
NS3 helicase inh – HCV NS3 helicase inhibition; NS3 helicase DNA unwinding, Cy5 molecular beacon fluorescence; inhibition, % at 10.9 µM; 290,000 tested, 0.56% active;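 active = inhibition above the mean of all tested compounds plus 3 SD, set per campaign, cut at about 35% in these data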;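 note: 0% = DMSO wells and 100% = thioflavine S control wells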
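Assay system – hepatitis C virus NS3 helicase domain fragment enzyme · Buffer or medium – MOPS pH 6.5, MgCl2, DTT, Tween20, BSA · Reagent – Cy5/quencher beacon DNA duplex and ATP to start · Compound – single 10.9 µM dose · Timing – 1 h at 25 °C · Technique – Cy5 beacon fluorescence read at start and 1 h · Measure – % inhibition of unwinding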
NS3 hel confirm – confirmation of Hepatitis C virus NS3 helicase inhibitors | shares compounds with NS3 helicase inh | NS3 helicase DNA unwinding, Cy5 molecular beacon fluorescence | inhibition, % at 10.9 µM | 1,600 tested, 31% active | AID 1943;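 active = inhibition above the mean of all tested compounds plus 3 SD, cutoff set per campaign, cut at about 36% in these data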
DNA FID counter-2 – counter-screen for HCV NS3 helicase inhibitors: DNA intercalator displacement; shares compounds with NS3 helicase inh; 1,600 tested, 4% active; inhibition, % at 7.9 µM; AID 1945; DNA fluorescent intercalator displacement, fluorescence; in the data active = inhibition above about 37%;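 note: 0% = vehicle and 100% = reference compound; higher means more displacement of ethidium bromide from the DNA hairpin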
DNA FID DR – displaces fluorescent intercalator from DNA, HCV helicase counter-screen | 120 tested, under 10 active | shares compounds with NS3 helicase inh | IC50, µM | fluorescent intercalator displacement from DNA, fluorescence
An asterisk follows results filed as active; i = inactive; u = inconclusive; x = no result given. Only some compounds are listed: those with a hit (about 2% of all), similar ones and a draw of the others. Unless noted, the rule behind the calls is not given here.

SMILES	HCV core dimer	MLLE-PAM2 inh	eIF4H FP inh	PABP FP inh	DNA FID counter-1	NS3 helicase inh	NS3 hel confirm	DNA FID counter-2	others
COc1ccc2c(c1)cc(C(=O)N/N=C/c1c(O)c(C(=O)O)cc3ccccc13)n2C	16	-79	50	18	-3	80*	104*	14
CCOC(=O)c1c(-c2ccccc2)csc1NC(=O)CSc1ccccc1	-6	-5	6	4	-5	-9	x	x
COc1ccc(N=C2NC(=O)/C(=C\c3ccco3)S2)cc1	25	-20	98	19	-15	41*	-5	-6
Cc1cccc(NC(=O)Nc2cccc(C)n2)n1	-6	-4	-9	-1	-6	39*	-8	1
CC(C)n1ncc2c(C(=O)N3CCN(Cc4ccc(Br)s4)CC3)cc(C3CC3)nc21	x	-5	x	x	x	x	x	x
O=c1cc(-c2ccccc2)nc2cc(-c3ccco3)[nH]n12	-7	7	16	29	-7	21	x	x
Cc1ccc2nc3c(cc2c1)CN(Cc1ccco1)C(=NCC1CCCO1)S3 (stereo unspecified)	10	-2	-10	4	-3	7	x	x
CCNCc1ccccc1OCc1ccccc1	-2	-8	9	-3	4	-7	x	x
CC(=O)N1CCN(C2=Nc3cccc4cccc2c34)CC1	-4	18	32	59	7	1	x	x
COC(=O)C1=C(O)/C(=C\c2ccc(CNS(=O)(=O)c3ccc(Cl)cc3)o2)N=C1C	-5	-12	u	-12	-12	40*	14	-10
COc1ccc(-n2cccc2/C=C2\C(=N)N3N=C(C(C)C)SC3=NC2=O)cc1	24	-3	-8	-1	-30	25	x	x
COc1ccc(C(=O)NC2CCSc3ccccc32)cc1S(=O)(=O)N1CCOCC1 (stereo unspecified)	-1	8	x	x	x	x	x	x
COc1ccc(-c2coc3c(C)c4oc(=O)c(CCC(=O)O)c(C)c4cc23)cc1	24	5	-2	51	-15	-31	x	x
CCn1cc(C(=O)Nc2ccccc2)c(=O)c2ccc(C)nc21	-3	x	10	14	0	-1	x	x
COCCn1c(=S)[nH]c2ccc(N(C)C)cc2c1=O	-10	26	11	1	-2	39*	-9	6
COc1ccc(N2CC(NC(=O)NCC(C)C)CC2=O)cc1 (stereo unspecified)	0	26	2	-8	-4	53*	-8	-1
CN(C)C(=O)[C@H]1C[C@H]1[C@@H](O)[C@H](CO)NC(=O)[C@H](Cc1ccccc1)NC(=O)OC(C)(C)C	-16	2	-5	0	-20	-9	x	x
CC1(C(=O)NS(=O)(=O)c2ccc(Br)cc2)CCN1C(=O)C1(c2ccccc2)CC1 (stereo unspecified)	x	-2	x	x	x	x	x	x
COc1ccc(NC(=O)/C(C#N)=C/c2ccc(-c3ccc(Cl)c(C(=O)O)c3)o2)cc1	x	-6	1	18	-26	15	x	x
CCCc1nc2sc3ccccc3c(=O)c2c(=O)n1Cc1ccco1	x	27	64*	49*	-13	46*	4	-9
COc1cc(/C=C2\C(=O)NN(c3ccccc3)C2=O)ccc1OCC(N)=O	-5	x	-4	2	-34	15	x	x
Cc1cc(N)ccc1-n1c(C)ccc1C	-2	2	13	14	-32	-3	x	x
CCOc1ccc(/C(O)=C2/C(=O)C(=O)N(c3nc(C)c(C)s3)C2c2ccco2)cc1 (stereo unspecified)	15	10	7	19	5	51*	55*	19	DNA FID DR=>79
CCC(=O)Nc1ccc2nc3c(=O)[nH]c(=S)[nH]c3nc2c1	-13	38	112*	98*	0	39*	-21	5
N=C1/C(=C/c2coc3ccccc3c2=O)C(=O)N=C2SC(c3ccco3)=NN12	-4	i	u	u	-13	54*	50*	50*
SMILES	HCV core dimer	MLLE-PAM2 inh	eIF4H FP inh	PABP FP inh	DNA FID counter-1	NS3 helicase inh	NS3 hel confirm	DNA FID counter-2	others
N#Cc1c(N2C(=O)Nc3ccccc3N2O)sc2c1CCCCCC2	12	14	-3	0	-22	42*	54*	-7
CC(=O)c1ccccc1NC(=O)CN1C(=O)CS/C1=C\c1nc(-c2ccc(C)cc2)cs1	31	-18	-11	-4	-3	37*	-3	-16
COc1ccc(Cl)cc1S(=O)(=O)NC(C)C(=O)NCCN1CCOCC1 (stereo unspecified)	x	-17	x	x	x	x	x	x
Oc1ccc(N=Nc2cccc(C(F)(F)F)c2)cc1C=Nc1ccc(N2CCOCC2)cc1	-3	9	-9	6	3	45*	1	39*
CC1(C(=O)NCc2ccc3c(c2)OCO3)CCN1C(=O)Cc1ccc(Cl)cc1Cl (stereo unspecified)	x	3	x	x	x	x	x	x
Oc1ccc(N=Cc2ccc(OCc3ccccc3)cc2)cc1	-14	15	95*	58*	4	21	x	x
O=C(COC(=O)c1c2c(nc3ccccc13)CCCC2)c1cccs1	-5	1	-4	8	-20	41*	-6	-20
